# According to ChEMBL document CHEMBL1275484, “Rifampin and rifaximin resistance in clinical isolates of Clostridium difficile” (Antimicrob Agents Chemother, 2008):
# Columns and labels:
# Type in all cases: functional
# Clostridioides difficile [1] = experiment: Antimicrobial activity against Clostridium difficile isolate 37 by agar dilution method
# Outline: (§1)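 MIC by CLSI reference agar dilution for anaerobes, with endpoints read per M11-A7 and C. difficile […] as control. Rifaximin was dissolved in methanol, diluted in 0.1 M phosphate buffer pH 7.4 plus 0.45% SDS, and tested at 0.0009–256 μg/ml. Rifampin was dissolved in methanol, diluted in water, and tested at 0.00001–256 μg/ml.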
# Clostridioides difficile [2] = experiment: Antimicrobial activity against Clostridium difficile isolate 40 by agar dilution method
# Outline: (§2)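 CLSI reference agar dilution method for anaerobes, with endpoints read per guideline M11-A7. Rifaximin was dissolved in methanol, diluted in 0.1 M phosphate buffer (pH 7.4) with 0.45% SDS, and tested at 0.0009–256 μg/ml. Rifampin was dissolved in methanol, diluted in water, and tested at 0.00001–256 μg/ml. C. difficile ATCC […] served as control. Isolates were typed by HindIII REA.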
# Clostridioides difficile [3] = experiment: Antimicrobial activity against Clostridium difficile isolate 47 by agar dilution method; outline: as §2
# Clostridioides difficile [4] = experiment: Antimicrobial activity against Clostridium difficile isolate 52 by agar dilution method; outline: as §2
# Clostridioides difficile [5] = experiment: Antimicrobial activity against Clostridium difficile isolate 53 by agar dilution method; outline: as §2
# Clostridioides difficile [6] = experiment: Antimicrobial activity against Clostridium difficile isolate 54 by agar dilution method; outline: as §2
# Clostridioides difficile [7] = experiment: Antimicrobial activity against Clostridium difficile isolate 56 by agar dilution method; outline: as §2
# Clostridioides difficile [8] = experiment: Antimicrobial activity against Clostridium difficile isolate 58 by agar dilution method; outline: as §2
# Clostridioides difficile [9] = experiment: Antimicrobial activity against Clostridium difficile isolate 62 by agar dilution method
# Outline: (§3)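 CLSI reference agar dilution for anaerobes, with endpoints read per guideline M11-A7. Rifaximin was dissolved in methanol, diluted in 0.1 M phosphate buffer pH 7.4 with 0.45% SDS, and tested at 0.0009–256 μg/ml. Rifampin was dissolved in methanol, diluted in water, and tested at 0.00001–256 μg/ml. Control strain: C. difficile ATCC […]. Isolates were typed by HindIII REA.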
# Clostridioides difficile [10] = experiment: Antimicrobial activity against Clostridium difficile isolate 63 by agar dilution method; outline: as §3
# Clostridioides difficile [11] = experiment: Antimicrobial activity against rifaximin-resistant Clostridium difficile isolate 67 expressing RpoB H502N and R505K mutants by agar dilution method
# Outline: as §1, with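 “MICs were found” for “MIC”, “by the” for “by”, “dilution method” for “dilution”, “with” for “plus”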
# Clostridioides difficile [12] = experiment: Antimicrobial activity against Clostridium difficile isolate 69 by agar dilution method; outline: as §3
# Clostridioides difficile [13] = experiment: Antimicrobial activity against Clostridium difficile isolate 70 by agar dilution method; outline: as §3
# Clostridioides difficile [14] = experiment: Antimicrobial activity against Clostridium difficile isolate 72 by agar dilution method; outline: as §3
# Clostridioides difficile [15] = experiment: Antimicrobial activity against Clostridium difficile isolate 75 by agar dilution method; outline: as §3
# Clostridioides difficile [16] = experiment: Antimicrobial activity against Clostridium difficile isolate 76 by agar dilution method; outline: as §3
# Clostridioides difficile [17] = experiment: Antimicrobial activity against Clostridium difficile isolate 77 by agar dilution method; outline: as §3
# Clostridioides difficile [18] = experiment: Antimicrobial activity against Clostridium difficile isolate 79 by agar dilution method; outline: as §3
# Clostridioides difficile [19] = experiment: Antimicrobial activity against rifaximin-resistant Clostridium difficile isolate 4 expressing RpoB S488T and R505K mutants by Etest
# Outline: (§4)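 Rifampin Etest on clinical C. difficile isolates typed by HindIII REA, run per the strip manufacturer's instructions on brucella blood agar, with the MIC read from the strip.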
# Clostridioides difficile [20] = experiment: Antimicrobial activity against Clostridium difficile isolate 25 by Etest
# Outline: (§5)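 Rifampin MIC by Etest strip on brucella blood agar, run per the strip maker's instructions. Isolates were HindIII REA-typed clinical C. difficile.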
# Clostridioides difficile [21] = experiment: Antimicrobial activity against Clostridium difficile isolate 31 by Etest; outline: as §5
# Clostridioides difficile [22] = experiment: Antimicrobial activity against Clostridium difficile isolate 39 by Etest
# Outline: (§6)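 Rifampin Etest strips were run on brucella blood agar following the manufacturer's instructions to give an MIC. Clinical isolates were typed by HindIII REA.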
# Clostridioides difficile [23] = experiment: Antimicrobial activity against Clostridium difficile isolate 44 by Etest; outline: as §6
# Clostridioides difficile [24] = experiment: Antimicrobial activity against Clostridium difficile isolate 48 by Etest; outline: as §6
# Clostridioides difficile [25] = experiment: Antimicrobial activity against rifaximin-resistant Clostridium difficile isolate 50 expressing RpoB R505K mutant by Etest; outline: as §4
# Clostridioides difficile [26] = experiment: Antimicrobial activity against Clostridium difficile isolate 53 by Etest; outline: as §6
# Clostridioides difficile [27] = experiment: Antimicrobial activity against Clostridium difficile isolate 56 by Etest; outline: as §6
# Clostridioides difficile [28] = experiment: Antimicrobial activity against Clostridium difficile isolate 59 by Etest; outline: as §6
# Clostridioides difficile [29] = experiment: Antimicrobial activity against Clostridium difficile isolate 61 by Etest; outline: as §6
# Clostridioides difficile [30] = experiment: Antimicrobial activity against rifaximin-resistant Clostridium difficile isolate 64 expressing RpoB H502R mutant by Etest; outline: as §4
# Clostridioides difficile [31] = experiment: Antimicrobial activity against rifaximin-resistant Clostridium difficile isolate 67 expressing RpoB H502N and R505K mutants by Etest; outline: as §4
# Clostridioides difficile [32] = experiment: Antimicrobial activity against Clostridium difficile isolate 70 by Etest
# Outline: (§7)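 Rifampin MIC by Etest on brucella blood agar, run per the strip manufacturer's instructions, against clinical isolates typed by HindIII REA.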
# Clostridioides difficile [33] = experiment: Antimicrobial activity against Clostridium difficile isolate 71 by Etest; outline: as §7
# Clostridioides difficile [34] = experiment: Antimicrobial activity against Clostridium difficile isolate 73 by Etest; outline: as §7
# Clostridioides difficile [35] = experiment: Antimicrobial activity against Clostridium difficile isolate 74 by Etest; outline: as §7
# Clostridioides difficile [36] = experiment: Antimicrobial activity against Clostridium difficile isolate 76 by Etest; outline: as §7
# Clostridioides difficile [37] = experiment: Antimicrobial activity against Clostridium difficile isolate 78 by Etest; outline: as §7
# Clostridioides difficile [38] = experiment: Antimicrobial activity against Clostridium difficile isolate 80 by Etest; outline: as §7
# Clostridioides difficile [39] = experiment: Antimicrobial activity against rifaximin-resistant Clostridium difficile isolate 4 expressing RpoB S488T and R505K mutants by agar dilution method
# Outline: as §1, with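 “MICs were found” for “MIC”, “by the” for “by”, “dilution method” for “dilution”, “with” for “plus”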
# Clostridioides difficile [40] = experiment: Antimicrobial activity against Clostridium difficile isolate 6 by agar dilution method; outline: as §2
# Clostridioides difficile [41] = experiment: Antimicrobial activity against Clostridium difficile isolate 13 by agar dilution method; outline: as §1
# Clostridioides difficile [42] = experiment: Antimicrobial activity against Clostridium difficile isolate 15 by agar dilution method; outline: as §1
# Clostridioides difficile [43] = experiment: Antimicrobial activity against Clostridium difficile isolate 16 by agar dilution method; outline: as §1
# Clostridioides difficile [44] = experiment: Antimicrobial activity against Clostridium difficile isolate 23 by agar dilution method; outline: as §1
# Clostridioides difficile [45] = experiment: Antimicrobial activity against rifaximin-resistant Clostridium difficile isolate 24 expressing RpoB H502N and R505K mutants by agar dilution method
# Outline: as §1, with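 “MICs were found” for “MIC”, “by the” for “by”, “dilution method” for “dilution”, “with” for “plus”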
# Clostridioides difficile [46] = experiment: Antimicrobial activity against rifaximin-resistant Clostridium difficile isolate 26 expressing RpoB R505K mutant by agar dilution method
# Outline: as §1, with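 “MICs were found” for “MIC”, “by the” for “by”, “dilution method” for “dilution”, “with” for “plus”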
# Clostridioides difficile [47] = experiment: Antimicrobial activity against Clostridium difficile isolate 27 by agar dilution method; outline: as §1
# Clostridioides difficile [48] = experiment: Antimicrobial activity against Clostridium difficile isolate 29 by agar dilution method; outline: as §1
# Clostridioides difficile [49] = experiment: Antimicrobial activity against Clostridium difficile isolate 30 by agar dilution method; outline: as §1
# Clostridioides difficile [50] = experiment: Antimicrobial activity against Clostridium difficile isolate 32 by agar dilution method; outline: as §1
compound,measurement,setting,value
CO[C@H]1/C=C/O[C@@]2(C)Oc3c(C)c(O)c4c(O)c(c(/C=N/N5CCN(C)CC5)c(O)c4c3C2=O)NC(=O)/C(C)=C\C=C\[C@H](C)[C@H](O)[C@@H](C)[C@@H](O)[C@@H](C)[C@H](OC(C)=O)[C@@H]1C [RIFAMPIN],MIC,Clostridioides difficile [1],0.4 ng/mL
same,MIC,Clostridioides difficile [2],0.9 ng/mL
same,MIC,Clostridioides difficile [3],0.9 ng/mL
same,MIC,Clostridioides difficile [4],1.9 ng/mL
same,MIC,Clostridioides difficile [5],1.9 ng/mL
same,MIC,Clostridioides difficile [6],0.9 ng/mL
same,MIC,Clostridioides difficile [7],0.9 ng/mL
same,MIC,Clostridioides difficile [8],0.9 ng/mL
same,MIC,Clostridioides difficile [9],0.9 ng/mL
same,MIC,Clostridioides difficile [10],0.4 ng/mL
same,MIC,Clostridioides difficile [11],> 256000 ng/mL
same,MIC,Clostridioides difficile [12],0.06 ng/mL
same,MIC,Clostridioides difficile [13],0.06 ng/mL
same,MIC,Clostridioides difficile [14],0.06 ng/mL
same,MIC,Clostridioides difficile [15],0.06 ng/mL
same,MIC,Clostridioides difficile [16],0.06 ng/mL
same,MIC,Clostridioides difficile [17],0.06 ng/mL
same,MIC,Clostridioides difficile [18],0.06 ng/mL
same,MIC,Clostridioides difficile [19],> 32000 ng/mL
same,MIC,Clostridioides difficile [20],< 2 ng/mL
same,MIC,Clostridioides difficile [21],< 2 ng/mL
same,MIC,Clostridioides difficile [22],< 2 ng/mL
same,MIC,Clostridioides difficile [23],< 2 ng/mL
same,MIC,Clostridioides difficile [24],< 2 ng/mL
same,MIC,Clostridioides difficile [25],> 32000 ng/mL
same,MIC,Clostridioides difficile [26],< 2 ng/mL
same,MIC,Clostridioides difficile [27],< 2 ng/mL
same,MIC,Clostridioides difficile [28],< 2 ng/mL
same,MIC,Clostridioides difficile [29],< 2 ng/mL
same,MIC,Clostridioides difficile [30],> 32000 ng/mL
same,MIC,Clostridioides difficile [31],> 32000 ng/mL
same,MIC,Clostridioides difficile [32],< 2 ng/mL
same,MIC,Clostridioides difficile [33],< 2 ng/mL
same,MIC,Clostridioides difficile [34],< 2 ng/mL
same,MIC,Clostridioides difficile [35],< 2 ng/mL
same,MIC,Clostridioides difficile [36],< 2 ng/mL
same,MIC,Clostridioides difficile [37],< 2 ng/mL
same,MIC,Clostridioides difficile [38],< 2 ng/mL
same,MIC,Clostridioides difficile [39],> 256000 ng/mL
same,MIC,Clostridioides difficile [40],0.06 ng/mL
same,MIC,Clostridioides difficile [41],0.09 ng/mL
same,MIC,Clostridioides difficile [42],0.9 ng/mL
same,MIC,Clostridioides difficile [43],0.9 ng/mL
same,MIC,Clostridioides difficile [44],0.9 ng/mL
same,MIC,Clostridioides difficile [45],> 256000 ng/mL
same,MIC,Clostridioides difficile [46],128000 ng/mL
same,MIC,Clostridioides difficile [47],0.4 ng/mL
same,MIC,Clostridioides difficile [48],0.9 ng/mL
same,MIC,Clostridioides difficile [49],0.9 ng/mL
same,MIC,Clostridioides difficile [50],0.9 ng/mL
